ChEMBL document CHEMBL1133503 (J Med Chem, 2000)

Columns and labels:
[1] = Concentration required to reduce cell survival to 10% of controls using V-79 cells in the clonogenic assay, in aerobic conditions; format: functional; settings: Cricetulus griseus, V79
Summary of the method: (§1)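 V-79 cells (500 000 per bottle) grown 20 h in MEM with 10% FBS. Hypoxic set gassed 2 h at 37 °C with humidified 95% N2/5% CO2. Drug in ethanol/water or DMF injected through septa. Exposure 3 h under air or hypoxia. Cells trypsinised, counted by trypan blue, 500 plated in triplicate for 6–8 days. Colonies stained with crystal violet, survival relative to solvent control.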

[2] = Hypoxic selectivity expressed as the ratio of IC50 values in air and nitrogen; format: functional
Rattus norvegicus [3] = species: Rattus norvegicus; assay: Bioreduction experiment was conducted by incubation of the sulfoxides with rat liver S-9 fractions in anaerobic conditions (N2); format: functional
Summary of the method: (§2)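 Rat liver S-9 fraction incubated with sulfoxide at 37 °C for 30 min with shaking. Aerobic vials were left open to air. Anaerobic vials were purged with N2 for 10 min before the compound was injected. Cofactor was NADPH, benzaldehyde, 2-hydroxypyrimidine or acetaldehyde, or none. Controls were boiled S-9 and S-9 without cofactors. For menadione, S-9 was preincubated aerobically with 1 equiv for 30 min, then benzaldehyde was added. Sulfide or sulfone was measured by HPLC or TLC densitometry.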

[4] = Concentration required to reduce cell survival to 10% of controls using V-79 cells in the clonogenic assay, in anaerobic conditions (hypoxic conditions); format: functional; settings: Cricetulus griseus, V79; summary of the method: as §1
Rattus norvegicus [5] = species: Rattus norvegicus; assay: Bioreduction experiment was conducted by incubation of the sulfoxides with rat liver S-9 fractions in anaerobic conditions (N2, without cofactors); format: functional; parameters: concentration or dose not given beside the values; summary of the method: as §2
Rattus norvegicus [6] = species: Rattus norvegicus; assay: Reduction potential (SCE) determined by differential pulse polarography of the sulfoxides […]; format: functional
Rattus norvegicus [7] = species: Rattus norvegicus; assay: Bioreduction experiment was conducted by incubation of the sulfoxides with rat liver S-9 fractions in anaerobic conditions (N2, benzaldehyde); format: functional; parameters: concentration or dose not given beside the values; summary of the method: as §2
Rattus norvegicus [8] = species: Rattus norvegicus; assay: Bioreduction experiment was conducted by incubation of the sulfoxides with rat liver S-9 fractions in anaerobic conditions (N2 2-hydroxypyrimidine); format: functional; summary of the method: as §2
[9] = Relative cytotoxicity is expressed as the ratio of the IC50 values of the corresponding sulfide to sulfoxide or to sulfone; format: functional, Cricetulus griseus
Summary of the method: (§3)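 V-79 cells (about 7 × 10³ per 100 μL) preincubated 24 h, then exposed to drug for 3 h under oxic conditions. Washed 5× with HBSS and grown 48 h more. Fixed with TCA and stained with SRB. Bound dye dissolved in 10 mM Tris, spotted on TLC and read by video densitometry. IC50 is the mean of triplicates in one experiment. Ratio is IC50 of sulfide over sulfoxide or sulfone.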

[10] = Concentration of drug required to reduce V-79 cell survival to 50% of controls in a SRB assay; format: functional, cell-based; settings: Cricetulus griseus, V79; summary of the method: as §3
Rattus norvegicus [11] = species: Rattus norvegicus; assay: Bioreduction experiment was conducted by incubation of the sulfoxides with rat liver S-9 fractions in anaerobic conditions N2); format: functional; summary of the method: as §2
Rattus norvegicus [12] = species: Rattus norvegicus; assay: Bioreduction experiment was conducted by incubation of the sulfoxides with rat liver S-9 fractions in aerobic conditions(air, benzaldehyde); format: functional; summary of the method: as §2
Rattus norvegicus [13] = species: Rattus norvegicus; assay: Bioreduction experiment was conducted by incubation of the sulfoxides with rat liver S-9 fractions in aerobic conditions(air, NADPH); format: functional; summary of the method: as §2
Rattus norvegicus [14] = species: Rattus norvegicus; assay: Bioreduction experiment was conducted by incubation of the sulfoxides with rat liver S-9 fractions in anaerobic conditions(N2, without cofactors); format: functional; summary of the method: as §2
Rattus norvegicus [15] = species: Rattus norvegicus; assay: Bioreduction experiment was conducted by incubation of the sulfoxides with rat liver S-9 fractions in anaerobic conditions(N2, menadione); format: functional; summary of the method: as §2
Rattus norvegicus [16] = species: Rattus norvegicus; assay: Bioreduction experiment was conducted by incubation of the sulfoxides with rat liver S-9 fractions in aerobic conditions(air ); format: functional; summary of the method: as §2
Rattus norvegicus [17] = species: Rattus norvegicus; assay: Bioreduction experiment was conducted by incubation of the sulfoxides with rat liver S-9 fractions in aerobic conditions(air without cofactors); format: functional; summary of the method: as §2

Structure (SMILES) | IC90 [1] [mM] | Selectivity [2] | IC90 [4] [µM] | E (Rattus norvegicus [6]) | Cytotoxicity [9] | IC50 [10] [µM] | also measured
[O-][s+]1c2ccc(N(CCCl)CCCl)cc2c2cc(N(CCCl)CCCl)ccc21 | 4.67 | 3 | 1520 | 1.96 -V | – | – | Bioreduction (Rattus norvegicus [3]): 0%; Bioreduction (Rattus norvegicus [5]): 0.6%; Bioreduction (Rattus norvegicus [7]): 0.6%; Bioreduction (Rattus norvegicus [8]): 0.33%
[O-][S+](c1ccccc1)c1ccc(N(CCCl)CCCl)cc1 (centres undefined) | 2.01 | 11 | 189 | – | – | – | –
Nc1ccc(Sc2ccc(N(CCCl)CCCl)cc2)cc1 | – | – | – | – | 1 | 2.49 | –
C[S+]([O-])c1ccccc1 (centres undefined) [METHYLPHENYLSULFOXIDE] | – | – | – | 2.4 -V | – | – | Bioreduction (Rattus norvegicus [5]): 0%; Bioreduction (Rattus norvegicus [11]): 0%; Bioreduction (Rattus norvegicus [7]): 10.2%
O=[N+]([O-])c1ccc(S(=O)(=O)c2ccc(N(CCCl)CCCl)cc2)cc1 | – | – | – | – | 0.08 | 26.7 | –
Nc1ccc(S(=O)(=O)c2ccc(N(CCCl)CCCl)cc2)cc1 | – | – | – | – | 0.09 | 26.9 | –
[O-][S+](c1ccc(N(CCCl)CCCl)cc1)c1ccc(N(CCCl)CCCl)cc1 | 3.09 | 17 | 184 | 2.63 -V | – | – | Bioreduction (Rattus norvegicus [12]): 0%; Bioreduction (Rattus norvegicus [3]): 0%; Bioreduction (Rattus norvegicus [13]): 0%; Bioreduction (Rattus norvegicus [14]): 0%; Bioreduction (Rattus norvegicus [15]): 0%; Bioreduction (Rattus norvegicus [16]): 0%; Bioreduction (Rattus norvegicus [17]): 0%
O=[N+]([O-])c1ccc(Sc2ccc(N(CCCl)CCCl)cc2)cc1 | – | – | – | – | 1 | 2.25 | –
